This is an account of results in ChEMBL document CHEMBL1122999 (J Med Chem, 1985).

The term inhibition denotes the percentage by which the read-out fell short of the control. The low end stands for a response near the control, the high end for a response far below the control. In general, IC50 refers to the concentration needed to halve the response being measured. The term pKa denotes the pH at which an ionisable group is half protonated. What is called logD is lipophilicity at a set pH, counting ionised and neutral species. A higher logD goes with a more lipophilic compound. In general, Inhibition refers to the share of the control response that was lost under treatment. A lower Inhibition goes with a weak effect.

Data set [1] addresses 4-aminobutyrate aminotransferase, mitochondrial (Rattus norvegicus) (UniProt P50554). The experiment in a line: Percent of enzyme inhibition by Gamma-amino-N-butyrate transaminase assay method. Conditions: concentration not given here. Put shortly: (§1)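 Rat diencephalon-midbrain homogenate in Tris-HCl pH 8.0 with Triton X-100. Incubated with 2 mM α-ketoglutarate, 0.2 mM GABA and 20 µM pyridoxal phosphate, test agent at 1 mM final, 30 min at 37 °C. Blanks held at 4 °C. Glutamate formed read fluorometrically as NADH via glutamate dehydrogenase.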

The species entered for data set [2] is Rattus norvegicus. The experiment in a line: Inhibition of GABA uptake from rat diencephalon-midbrain. The data set is classed as functional. Put shortly:
(§2)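 P2 synaptosomal fraction prepared from rat brain in 0.32 M sucrose by 1000g and 16500g spins. About 150 µg protein preincubated 15 min at 37 °C with inhibitor in oxygenated Tris/NaCl buffer, pH 7.4, containing 2.7 mM CaCl2 and 10 µM aminooxyacetic acid. Uptake of 1 µM [3H]GABA run for 3 min, then filtered and counted. Accumulation at 0 °C subtracted. Screening at 10, 1 and 0.1 µM in quadruplicate on pooled diencephalon-midbrain tissue.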

The species named for data set [3] is Rattus norvegicus. The experiment in a line: (§3) Inhibition of GABA uptake from rat diencephalon-midbrain,. The data set is classed as functional.
The species entered for data set [4] is Rattus norvegicus. Nature of the data set: (§4) Inhibition of Norepinephrine uptake from rat diencephalon-midbrain. The data set is classed as functional.
Data set [5] has as its target D(2) dopamine receptor (Rattus norvegicus) (UniProt P61169). Nature of the data set: Percent inhibition of Dopamine receptor D2 from rat striatal membrane using [3H]- spiroperidol as radioligand at 50 uM. In outline: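 Rat striatal membranes with 0.22 nM [3H]spiroperidol (KD 0.287 nM). Nonspecific binding defined with 1 µM d-butaclamol.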
The target of data set [6] is T1, GABA-A receptor; anion channel (Rattus norvegicus) (UniProt O09028+P15431+P18506+P18508+P19969+P20236+P23574+P23576+P28471+P28473+P30191+P62813+P63079+P63138+Q91ZM7+Q9ES14). The experiment in a line: Displacement of [3H]- muscimol from GABA-A receptor from rat cerebellum membrane at 100 uM. The format is tissue-based. For orientation: In a radioligand displacement assay an active substance lowers the binding of a labelled ligand.

The nature of data set [7]: Dissociation constant pKa (CO2H) was evaluated. The format is physicochemical.
Data set [8] can be described thus: Dissociation constant pKa (N) was evaluated. The data set is classed as physicochemical.
Data set [9] concerns the target Muscarinic acetylcholine receptor (Rattus norvegicus) (UniProt P08482+P08483+P08485+P08911+P10980). The experiment in a line: Percent inhibition of Muscarinic acetylcholine receptor from rat striatal membrane using [3H]- QNB as radioligand at 100 uM. In outline: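 Displacement on rat striatal membranes using 0.23 nM [3H]QNB (KD 0.20 nM). Nonspecific binding defined with 1 µM atropine.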

Data set [10] concerns the target Adrenergic receptor alpha-1 (Rattus norvegicus) (UniProt P15823+P23944+P43140). The experiment in a line: Percent inhibition of alpha-1 adrenergic receptor from rat cortical membrane using [3H]- WB-4101 as radioligand at 10 uM. In outline: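 Rat cortical membranes labelled with 0.22 nM [3H]WB4101 (KD 0.306 nM). Nonspecific binding defined with 100 µM norepinephrine.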

Data set [11] is described as follows: Distribution coefficient was evaluated. Conditions: octanol/water. The format is physicochemical. In outline: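 Distribution coefficient (log D) measured between 1-octanol and phosphate buffer, pH 7.4.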
The target of data set [12] is 4-aminobutyrate aminotransferase, mitochondrial (Rattus norvegicus) (UniProt P50554). The experiment in a line: Percent inhibition of Gamma-amino-N-butyrate transaminase from rat was evaluated. Particulars: concentration not given here. In outline: as §1
4-aminobutyrate aminotransferase, mitochondrial (Rattus norvegicus), sequence (P50554 28-500 limits assumed): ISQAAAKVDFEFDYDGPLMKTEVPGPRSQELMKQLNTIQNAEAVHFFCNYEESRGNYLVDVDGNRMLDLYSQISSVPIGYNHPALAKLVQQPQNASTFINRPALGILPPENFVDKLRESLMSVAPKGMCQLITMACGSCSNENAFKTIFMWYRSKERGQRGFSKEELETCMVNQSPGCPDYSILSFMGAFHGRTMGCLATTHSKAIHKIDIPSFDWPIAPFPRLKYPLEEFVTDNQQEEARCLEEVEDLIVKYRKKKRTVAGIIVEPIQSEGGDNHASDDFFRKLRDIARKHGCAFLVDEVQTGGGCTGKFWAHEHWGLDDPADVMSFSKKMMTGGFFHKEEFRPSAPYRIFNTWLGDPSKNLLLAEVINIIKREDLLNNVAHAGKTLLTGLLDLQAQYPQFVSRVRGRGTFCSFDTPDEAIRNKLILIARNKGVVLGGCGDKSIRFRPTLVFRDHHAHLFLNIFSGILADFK
Data set [13] concerns the target T1, GABA-A receptor; anion channel (Rattus norvegicus). The experiment in a line: Percent inhibition of [3H]- Diazepam binding to GABA-A Benzodiazepine receptor of rat frontal cortex membranes. The format is cell membranes. Particulars: Membrane, concentration not given here. Put shortly: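 Rat frontal cortex membranes with 1.5 nM [3H]diazepam (KD 9.7 nM). Nonspecific binding defined with 3 µM diazepam.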

Data set [14] has as its target Serotonin 1 (5-HT1) receptor (Rattus norvegicus) (UniProt P28564+P30940+P19327+P28565). The experiment in a line: Percent inhibition of 5-hydroxytryptamine 1 receptor from rat cortex membrane using [3H]- serotonin as radioligand at 33 uM.
In data set [15] the target is T2, Glutamate decarboxylase 1 (Rattus norvegicus) (UniProt P18088).
T2 sequence (whole entry): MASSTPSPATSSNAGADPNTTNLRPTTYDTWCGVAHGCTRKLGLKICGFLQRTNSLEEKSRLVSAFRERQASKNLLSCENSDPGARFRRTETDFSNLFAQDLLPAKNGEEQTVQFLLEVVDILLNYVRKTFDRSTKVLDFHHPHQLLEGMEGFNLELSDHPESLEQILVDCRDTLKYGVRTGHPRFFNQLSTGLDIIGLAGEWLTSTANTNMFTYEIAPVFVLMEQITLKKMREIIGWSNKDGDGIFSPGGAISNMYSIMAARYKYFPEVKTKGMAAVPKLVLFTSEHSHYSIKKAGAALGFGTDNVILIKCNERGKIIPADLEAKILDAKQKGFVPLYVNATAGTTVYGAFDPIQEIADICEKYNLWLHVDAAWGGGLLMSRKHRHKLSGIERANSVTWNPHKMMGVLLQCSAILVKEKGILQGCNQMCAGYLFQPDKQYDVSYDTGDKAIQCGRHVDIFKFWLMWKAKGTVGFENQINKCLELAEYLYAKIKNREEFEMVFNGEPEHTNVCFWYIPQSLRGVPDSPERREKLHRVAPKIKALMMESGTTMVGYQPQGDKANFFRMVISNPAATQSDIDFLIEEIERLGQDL
Nature of the data set: Percent inhibition of Glutamate decarboxylase from rat was evaluated. Particulars: concentration not given here. In outline:
(§5)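 Homogenate of rat diencephalon-midbrain in phosphate buffer pH 6.5 with Triton X-100. Incubated with 5 mM l-glutamate, 10 µM pyridoxal phosphate and test agent at 1 mM final, 30 min at 37 °C. Stopped by boiling; boiled-enzyme blanks used. GABA formed quantified fluorometrically with GABAase and NADPH.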

The target in data set [16] is T2, Glutamate decarboxylase 1 (Rattus norvegicus). Nature of the data set: Percent of enzyme inhibition by Glutamate decarboxylase assay method. Conditions: concentration not given here. Put shortly:
as §5

The species named for data set [17] is Rattus norvegicus. Nature of the data set: Inhibition of GABA uptake from rat diencephalon-midbrain at 1 uM concentration. The data set is classed as functional. Put shortly: as §2
The target of data set [18] is Norepinephrine transporter (Rattus norvegicus, UniProt Q9WTR4). The data set is described as §4.
Norepinephrine transporter, sequence (Q9WTR4 whole entry): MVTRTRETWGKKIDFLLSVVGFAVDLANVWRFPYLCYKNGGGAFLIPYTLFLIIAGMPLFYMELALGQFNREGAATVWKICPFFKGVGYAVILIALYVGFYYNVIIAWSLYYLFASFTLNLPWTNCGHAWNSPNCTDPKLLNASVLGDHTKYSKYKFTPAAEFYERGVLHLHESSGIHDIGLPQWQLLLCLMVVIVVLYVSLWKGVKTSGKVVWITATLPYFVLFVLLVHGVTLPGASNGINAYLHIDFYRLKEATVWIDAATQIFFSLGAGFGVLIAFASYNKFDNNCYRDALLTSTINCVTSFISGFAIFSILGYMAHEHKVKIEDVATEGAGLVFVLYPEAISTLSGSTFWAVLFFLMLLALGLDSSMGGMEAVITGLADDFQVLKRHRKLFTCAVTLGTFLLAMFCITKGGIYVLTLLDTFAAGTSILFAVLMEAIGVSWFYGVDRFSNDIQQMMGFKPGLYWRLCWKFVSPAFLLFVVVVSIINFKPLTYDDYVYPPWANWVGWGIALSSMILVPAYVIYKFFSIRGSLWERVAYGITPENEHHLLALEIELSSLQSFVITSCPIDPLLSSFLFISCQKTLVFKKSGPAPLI
Data set [19] can be described thus: as §3. In outline: as §2
For data set [20], the species on record is Rattus norvegicus. The experiment in a line: Inhibition of GABA uptake from rat diencephalon-midbrain at 10 uM concentration. The format is functional. Put shortly:
as §2

The target in data set [21] is T2, Glutamate decarboxylase 1 (Rattus norvegicus). Nature of the data set: Percent of enzyme inhibition by Glutamate decarboxylase (GAD) assay method. Particulars: concentration not given here. Put shortly:
as §5

The species named for data set [22] is Rattus norvegicus. Nature of the data set: Inhibition of GABA uptake from rat diencephalon-midbrain at 100 uM concentration. The format is functional.
Data set [23] addresses T1, GABA-A receptor; anion channel (Rattus norvegicus). Conditions: Cerebellum, 0.003-0.006 uM.
Data set [24] addresses GABA-A receptor; anion channel. Nature of the data set: Displacement of [3H]- muscimol from GABA-A receptor from rat cerebellum membrane at 0.24-0.45 uM. The data set is classed as tissue-based.
A short description of data set [25]: as §3. Particulars: concentration not given here. Put shortly: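 Rat diencephalon-midbrain P2 synaptosomal fraction (0.32 M sucrose homogenate, differential centrifugation), pooled from three rats. Preincubated 15 min at 37 °C with inhibitor in oxygenated Tris/NaCl buffer pH 7.4 containing 2.7 mM CaCl2 and 10 µM aminooxyacetic acid. Then 3 min uptake of 1 µM [3H]GABA, filtration, scintillation counting, minus 0 °C uptake. Screened at 10, 1, 0.1 µM in quadruplicate.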

The nature of data set [26]: Dissociation constant pKa (CO2H) of the compound. The format is physicochemical.
Data set [27] is described as follows: Dissociation constant pKa (N) of the compound. The data set is classed as physicochemical.

D(2) dopamine receptor (Rattus norvegicus), sequence (P61169 whole entry): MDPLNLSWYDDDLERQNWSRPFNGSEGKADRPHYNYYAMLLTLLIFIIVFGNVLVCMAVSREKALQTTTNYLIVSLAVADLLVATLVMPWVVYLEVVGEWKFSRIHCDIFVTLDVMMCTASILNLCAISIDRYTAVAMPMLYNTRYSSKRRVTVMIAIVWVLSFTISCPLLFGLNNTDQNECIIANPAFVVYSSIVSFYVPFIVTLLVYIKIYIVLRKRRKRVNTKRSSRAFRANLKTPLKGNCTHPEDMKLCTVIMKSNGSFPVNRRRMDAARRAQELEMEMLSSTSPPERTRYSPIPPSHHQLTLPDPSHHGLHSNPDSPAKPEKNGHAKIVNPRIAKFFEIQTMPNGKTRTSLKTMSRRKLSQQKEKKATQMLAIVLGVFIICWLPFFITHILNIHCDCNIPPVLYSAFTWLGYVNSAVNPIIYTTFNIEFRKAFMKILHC

Consider `NOCC(=O)O`, for which the inhibition in data set [1] came out at 83%.
Take `O=C(O)[C@H]1CCCNC1` [(S)-NIPECOTIC ACID]: in the data set listed under Rattus norvegicus [2], inhibition was half-maximal at 9.88 µM (IC50).
With `O=C(O)[C@@H]1CCCN(CCC=C(c2ccccc2)c2ccccc2)C1`, the values for the IC50 in the data set listed under Rattus norvegicus [3] and in the data set filed under Rattus norvegicus [4] were 0.11 µM and 123 µM, respectively.
Take `O=C(O)C1CCCN(CCC=C(c2ccccc2)c2ccccc2)C1` (configuration not stated): the inhibition in data set [5] amounted to 22%; in [6], 8%; in data set [9], 12%; in [10], 12%; in data set [12], 12%; in data set [13], 21%. Besides, the inhibition in data set [14] came out at 16%; in [15], 7%. The half-inhibitory concentration (IC50) came out at 0.2 µM in the data set filed under Rattus norvegicus [3] and 117 µM in the data set listed under Rattus norvegicus [4]. In addition, the pKa in [7] was 3.32; in [8], 9.36. This molecule showed a logD in data set [11] of 1.14.
For the molecule `NNC(=O)c1ccncc1`, in data set [16], the inhibition was 42%.
With `O=C(O)C1=CCCN(CCC=C(c2ccccc2)c2ccccc2)C1`, the IC50 in the data set listed under Rattus norvegicus [3] came to 0.2 µM; in the data set listed under Rattus norvegicus [4], 58.2 µM. The inhibition was found to be 8% in data set [6], 9% in data set [12], 5% in data set [13] and 7% in data set [15].
In turn, `O=C(O)C1CCCN(CCCC=C(c2ccccc2)c2ccccc2)C1` (configuration not stated) came in with an Inhibition in the data set filed under Rattus norvegicus [17] of 31%.
`O=C(O)C1CN(CCC=C(c2ccccc2)c2ccccc2)CCC1O` (configuration not stated): the IC50 was 33.6 µM in data set [18] and 0.26 µM in data set [19]. In data set [6], this molecule had an inhibition of 48%.
For `O=C(O)[C@@H]1CCCNC1` [(R)-NIPECOTIC ACID], half-maximal inhibition in the data set listed under Rattus norvegicus [3] (IC50) required 1.69 µM.
Molecule `O=C(O)C1CCCN(CC=C(c2ccccc2)c2ccccc2)C1` (configuration not stated) yielded an Inhibition in the data set listed under Rattus norvegicus [20] of 5%.
For `O=C(O)C1=CCCNC1` [GUVACINE], the values for the inhibition in data set [21], in data set [1] and in data set [6] were 0%, 7% and 27%, respectively. Besides, in the data set listed under Rattus norvegicus [3], the 50% inhibitory concentration (IC50) came to 4.92 µM.
Take `CCOC(=O)C1CCCN(CCC=C(c2ccccc2)c2ccccc2)C1` (configuration not stated): the Increase in the data set listed under Rattus norvegicus [22] worked out at 17%.
In the data set listed under Rattus norvegicus [3], `O=C(O)C1CNCCC1O` (configuration not stated) gave an IC50 of 4.56 µM. The same molecule displayed an Inhibition in the data set filed under Rattus norvegicus [4] of 7%. Also, the inhibition in data set [6] was determined as 10%.
`NCc1cc(O)no1`: in data set [23], the inhibition turned out to be 0.004%.
Regarding `O=C(O)CC1CCNC1` (configuration not stated), the 50% inhibitory concentration (IC50) in the data set listed under Rattus norvegicus [3] amounted to 1.54 µM; in [24], 0.33 µM.
In data set [25], `COC(=O)C1=CCCNC1` yielded an inhibition of 4%.
Regarding `O=C(O)[C@H]1CCCN(CCC=C(c2ccccc2)c2ccccc2)C1`, the IC50 came out at 1.91 µM in the data set listed under Rattus norvegicus [3] and 180 µM in the data set listed under Rattus norvegicus [4].
In the case of `O=C(O)CC1CCN(CCC=C(c2ccccc2)c2ccccc2)C1` (configuration not stated), the results for the half-inhibitory concentration (IC50) in [18] and in data set [19] were 108 µM and 0.12 µM, respectively. This molecule registered an inhibition in data set [6] of 20%.
With `O=C(O)C1CCCN(CCCC(c2ccccc2)c2ccccc2)C1` (configuration not stated), the Inhibition in the data set listed under Rattus norvegicus [20] is listed as 27%.
`NC1CCCC(C(=O)O)C1` (configuration not stated) displayed a 50% inhibitory concentration (IC50) in the data set filed under Rattus norvegicus [3] of 8.13 µM. This lies in the single-digit micromolar range.
Molecule `O=C(O)C1CCCC(NCCC=C(c2ccccc2)c2ccccc2)C1` (configuration not stated) gave a concentration for half-maximal inhibition (IC50) in the data set listed under Rattus norvegicus [4] of 29.9 µM. In the data set filed under Rattus norvegicus [20], the Inhibition turned out to be 54%.
As to `O=C(O)C1CCCNC1` (configuration not stated) [NIPECOTIC ACID], the pKa in data set [26] worked out at 3.45; in [27], 10.3. The results for the inhibition in data set [1] and in data set [16] were 3% and 0%, respectively. In the data set filed under Rattus norvegicus [3], 3.94 µM corresponded to half-maximal inhibition (IC50).
In the data set listed under Rattus norvegicus [4], `CN(C)CCCN1c2ccccc2CCc2ccccc21` [IMIPRAMINE] came in with an IC50 of 0.027 µM. In addition, in the data set filed under Rattus norvegicus [22], the Inhibition is 68%.
Take `O=C(O)CCCNCCC=C(c1ccccc1)c1ccccc1`: the values for the IC50 in [18] and in [19] were 35.1 µM and 16.5 µM, respectively. In addition, in data set [6], the inhibition was determined as 35%.
As for `CCOC(=O)C1CCCNC1` (configuration not stated), in the data set listed under Rattus norvegicus [22], the Inhibition turned out to be 52%.
